Experimental data as given in ChEMBL document CHEMBL3244403, “Cholecystokinin (pancreozymin). 4. Synthesis and properties of a biologically active analogue of the C-terminal heptapeptide with epsilon-hydroxynorleucine sulfate replacing tyrosine sulfate” (J Med Chem, 1978).
Blank lines part the entries; values can stand above or below the molecule they belong to. Activity calls are given as the source filed them. No cut-off for these calls is given here. Starred links: 1 amine or outer side, 2 acyl side, 3 side chain; linkers in the order of their positions; H or OH if unused. Non-standard residues stand in square brackets, D forms with d. Residues, ends and D or L forms follow the SMILES beside them. *: point of attachment. X1 = O=C([C@H](CCCCOS(=O)(=O)O)N[*:1])[*:2]; sY = N[C@@H](Cc1ccc(OS(=O)(=O)O)cc1)C(=O)O; Boc = CC(C)(C)OC(=O)*

Assays:
Cavia porcellus [1] = species: Cavia porcellus; test: Agonist activity at cholecystokinin receptor in NIH guinea pig pancreatic acinar cells assessed as induction of amylase secretion
Outline: (§1)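 Guinea pig pancreas collagenase-dispersed acini in 100% O2-gassed Hepes buffer pH 7.4 containing 0.5 mM calcium and 5 mM theophylline. Amylase in supernatant assayed in duplicate with Phedabas reagent. Release expressed as % of total cellular amylase appearing in medium during incubation. CCK-(26-33) used as reference.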

Cavia porcellus [2] = species: Cavia porcellus; test: Agonist activity at cholecystokinin receptor in NIH guinea pig assessed as gall bladder contraction at 7 to 1900 ng by in situ assay; assay type: tissue-based
Outline: (§2)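 Guinea pig gall bladder in situ (Ljungberg method), contraction recorded via strain gauge transducer after injection. Peptides first dissolved at 10 μg/mL in physiological saline containing 1 mg/mL NaHCO3 and 1 mg/mL L-cysteine. Response compared with injected standard cholecystokinin in Ivy dog units.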

Cavia porcellus [3] = species: Cavia porcellus; test: Agonist activity at cholecystokinin receptor in NIH guinea pig pancreatic acinar cells assessed as induction of amylase secretion at 0.03 to 0.3 nM; outline: as §1
Cavia porcellus [4] = species: Cavia porcellus; test: Agonist activity at cholecystokinin receptor in NIH guinea pig assessed as gall bladder contraction at 7 to 21 ng by in situ assay; assay type: tissue-based; outline: as §2
[5] = Retardation factor of the compound using 1-butanol-AcOH-H2O at ratio of 4:1:1 as solvent system by thin layer chromatography; assay type: physicochemical
[6] = Retardation factor of the compound using EtOAc-pyridine-AcOH-H2O at ratio of 60:20:6:11 as solvent system by thin layer chromatography; assay type: physicochemical
[7] = Retardation factor of the compound using EtOAc-pyridine-AcOH-H2O at ratio of 120:20:6:11 as solvent system by thin layer chromatography; assay type: physicochemical
Cavia porcellus [8] = species: Cavia porcellus; test: Agonist activity at cholecystokinin receptor in NIH guinea pig assessed as gall bladder contraction at 7 ng by in situ assay; assay type: tissue-based; outline: as §2

Activity (Cavia porcellus [1]): Active
Activity (Cavia porcellus [2]): Active
SMILES: CSCC[C@H](NC(=O)[C@H](COS(=O)(=O)O)NC(=O)OC(C)(C)C)C(=O)NCC(=O)N[C@@H](Cc1c[nH]c2ccccc12)C(=O)N[C@@H](CCSC)C(=O)N[C@@H](CC(=O)O)C(=O)N[C@@H](Cc1ccccc1)C(N)=O

SMILES: CSCC[C@H](NC(=O)[C@H](Cc1ccc(OS(=O)(=O)O)cc1)NC(=O)[C@@H](N)CC(=O)O)C(=O)NCC(=O)N[C@@H](Cc1c[nH]c2ccccc12)C(=O)N[C@@H](CCSC)C(=O)N[C@@H](CC(=O)O)C(=O)N[C@@H](Cc1ccccc1)C(N)=O
Activity (Cavia porcellus [3]): Active

Activity (Cavia porcellus [1]): Active
Activity (Cavia porcellus [4]): Active
Rf [5]: 0.55
Rf [6]: 0.31
Rf [7]: 0.19
SMILES: CSCC[C@H](NC(=O)[C@H](CCCCOS(=O)(=O)O)NC(=O)OC(C)(C)C)C(=O)NCC(=O)N[C@@H](Cc1c[nH]c2ccccc12)C(=O)N[C@@H](CCSC)C(=O)N[C@@H](CC(=O)O)C(=O)N[C@@H](Cc1ccccc1)C(N)=O (Boc-[X1]MGWMDF-NH2)

Activity (Cavia porcellus [1]): Active
Activity (Cavia porcellus [8]): Active
SMILES: CSCC[C@H](NC(=O)[C@H](Cc1ccc(OS(=O)(=O)O)cc1)NC(=O)OC(C)(C)C)C(=O)NCC(=O)N[C@@H](Cc1c[nH]c2ccccc12)C(=O)N[C@@H](CCSC)C(=O)N[C@@H](CC(=O)O)C(=O)N[C@@H](Cc1ccccc1)C(N)=O (Boc-[sY]MGWMDF-NH2)
